In ChEMBL document CHEMBL1154630, “Discovery of colon tumor cell growth inhibitory agents through a combinatorial approach” (Eur J Med Chem, 2010):

Experiments:
[1] = molecular target: T1, cGMP-inhibited 3',5'-cyclic phosphodiesterase 3A (Homo sapiens, UniProt Q14432); assay: Inhibition of human recombinant PDE3A at 50 uM by fluorescence polarization assay using cGMP as substrate
HT-29 [2] = assay: Cytotoxicity against human HT-29 cells at 50 uM after 72 hrs by celltiter glo assay; format: functional; conditions: HT-29, 72 h, read-out: GI
How it was run: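 HT-29 cells in RPMI 1640 plus 5% FBS, cultures >95% viable by Trypan blue. Seeded at 5000 cells/well and incubated 18–24 h, then exposed to a single 50 μM screening dose in triplicate. Live cells measured by CellTiter-Glo luminescent ATP assay at 72 h; percent growth inhibition reported.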

[3] = molecular target: T1, cGMP-inhibited 3',5'-cyclic phosphodiesterase 3A; assay: Inhibition of human recombinant PDE3A at 50 uM by fluorescence polarization assay using cAMP as substrate
[4] = molecular target: T1, cGMP-inhibited 3',5'-cyclic phosphodiesterase 3A; assay: Inhibition of human recombinant PDE3A by fluorescence polarization assay using cGMP as substrate
[5] = molecular target: T1, cGMP-inhibited 3',5'-cyclic phosphodiesterase 3A; assay: Inhibition of human recombinant PDE3A by fluorescence polarization assay using cAMP as substrate
HT-29 [6] = assay: Cytotoxicity against human HT-29 cells after 72 hrs by celltiter glo assay; format: functional, cell-based; conditions: HT-29, 72 h
How it was run: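 HT-29 cells grown in RPMI 1640 with 5% FBS, used only at >95% viability (Trypan blue). 5000 cells/well, left 18–24 h before treatment. Viability read by CellTiter-Glo luminescence (ATP content) 72 h after treatment. IC50 from 8 concentrations, at least four replicates each, fitted to a four-parameter logistic equation.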

[7] = molecular target: Baculoviral IAP repeat-containing protein 5 (Homo sapiens, UniProt O15392); assay: Inhibition of survivin
Baculoviral IAP repeat-containing protein 5, sequence (O15392 whole entry): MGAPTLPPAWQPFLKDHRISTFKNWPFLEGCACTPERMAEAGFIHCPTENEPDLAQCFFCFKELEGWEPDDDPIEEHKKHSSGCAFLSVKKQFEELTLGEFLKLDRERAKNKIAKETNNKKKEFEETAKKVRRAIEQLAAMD

T1 sequence (Q14432 whole entry): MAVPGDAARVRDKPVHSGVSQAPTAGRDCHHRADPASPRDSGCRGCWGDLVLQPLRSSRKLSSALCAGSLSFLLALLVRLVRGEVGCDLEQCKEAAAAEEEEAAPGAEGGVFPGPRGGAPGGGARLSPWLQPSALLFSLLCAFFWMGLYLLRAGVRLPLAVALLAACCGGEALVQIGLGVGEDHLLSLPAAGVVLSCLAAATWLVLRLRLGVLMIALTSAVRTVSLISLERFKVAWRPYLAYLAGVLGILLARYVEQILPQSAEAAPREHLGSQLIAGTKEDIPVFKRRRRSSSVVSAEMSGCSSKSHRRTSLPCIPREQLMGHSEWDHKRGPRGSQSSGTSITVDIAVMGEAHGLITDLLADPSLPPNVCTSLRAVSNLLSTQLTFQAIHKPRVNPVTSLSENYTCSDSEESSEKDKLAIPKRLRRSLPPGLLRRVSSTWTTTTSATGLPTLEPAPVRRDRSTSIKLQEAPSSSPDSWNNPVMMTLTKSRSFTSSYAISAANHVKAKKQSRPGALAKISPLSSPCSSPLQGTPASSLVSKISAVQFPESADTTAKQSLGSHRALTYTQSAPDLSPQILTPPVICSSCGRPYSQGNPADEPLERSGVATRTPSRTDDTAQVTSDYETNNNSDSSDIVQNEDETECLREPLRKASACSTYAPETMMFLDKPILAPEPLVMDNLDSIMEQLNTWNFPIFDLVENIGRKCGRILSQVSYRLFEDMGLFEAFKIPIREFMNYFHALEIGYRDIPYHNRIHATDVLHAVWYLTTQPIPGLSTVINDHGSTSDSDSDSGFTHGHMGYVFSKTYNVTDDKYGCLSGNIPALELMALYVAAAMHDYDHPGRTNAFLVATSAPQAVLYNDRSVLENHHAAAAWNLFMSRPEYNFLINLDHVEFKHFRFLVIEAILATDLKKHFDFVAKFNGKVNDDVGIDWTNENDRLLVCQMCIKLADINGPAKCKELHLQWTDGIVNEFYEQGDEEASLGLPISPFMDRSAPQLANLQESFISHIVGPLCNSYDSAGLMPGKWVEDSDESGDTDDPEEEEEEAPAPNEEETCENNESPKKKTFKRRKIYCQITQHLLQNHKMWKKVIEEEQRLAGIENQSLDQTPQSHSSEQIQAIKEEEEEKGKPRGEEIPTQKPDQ

COc1ccc(-c2cc(-c3ccc(Br)cc3)[nH]c(=O)c2C#N)c(OC)c1 showed an inhibition [1] of -8%, an inhibition of growth at 50 µM (HT-29 [2]) of 0% and an inhibition [3] of 2%.
For CCOc1ccc(-c2cc(-c3ccsc3)[nH]c(=N)c2C#N)cc1, the IC50 [4] was 13.5 µM, the IC50 [5] was 13.3 µM and the inhibition [1] was 80%. For the same compound, the inhibition of growth at 50 µM (HT-29 [2]) was -10% and the inhibition [3] was 55%.
COc1ccc(-c2cc(-c3ccsc3)[nH]c(=N)c2C#N)cc1 gave an inhibition [1] of 30%, an inhibition of growth at 50 µM (HT-29 [2]) of 75% and an IC50 (HT-29 [6]) of 2.7 µM. For the same compound, the inhibition [3] was 10%.
Compound N#Cc1c(-c2ccccc2Cl)cc(-c2ccc(Br)cc2)[nH]c1=N has an inhibition [1] of 47%, an inhibition of growth at 50 µM (HT-29 [2]) of -16% and an inhibition [3] of 36%.
Work on N#Cc1c(-c2ccsc2)cc(-c2ccccc2)[nH]c1=O yielded an inhibition [1] of 9%, an inhibition of growth at 50 µM (HT-29 [2]) of -10% and an inhibition [3] of 7%.
Work on N#Cc1c(-c2cccc(Cl)c2)cc(-c2ccccc2)[nH]c1=O yielded an inhibition [1] of 24%, an inhibition of growth at 50 µM (HT-29 [2]) of 80% and an IC50 (HT-29 [6]) of 2.1 µM. It also gave an inhibition [3] of 10%.
CCOc1ccccc1-c1cc(-c2ccsc2)[nH]c(=N)c1C#N showed an inhibition [1] of -10%, an inhibition of growth at 50 µM (HT-29 [2]) of 92% and an IC50 (HT-29 [6]) of 6 µM. For the same compound, the inhibition [3] was 37%.
N#Cc1c(-c2ccccc2O)cc(-c2ccc(Br)cc2)[nH]c1=O showed an inhibition [1] of 28%, an inhibition of growth at 50 µM (HT-29 [2]) of 94% and an IC50 (HT-29 [6]) of 21 µM. It also gave an inhibition [3] of 10%.
COc1ccc(-c2cc(-c3ccc(Br)cc3)[nH]c(=N)c2C#N)c(OC)c1 was tested, and the inhibition [1] was 70%, the inhibition of growth at 50 µM (HT-29 [2]) was 2% and the inhibition [3] was 25%.
For N#Cc1c(-c2cccc(Cl)c2)cc(-c2ccc(Br)cc2)[nH]c1=N, the inhibition [1] was 13%, the inhibition of growth at 50 µM (HT-29 [2]) was 7% and the inhibition [3] was 10%.
Work on COc1ccccc1-c1cc(-c2ccsc2)[nH]c(=O)c1C#N yielded an inhibition [1] of 8%, an inhibition of growth at 50 µM (HT-29 [2]) of 20% and an inhibition [3] of 10%.
Work on N#Cc1c(-c2ccccc2O)cc(-c2cccc(Br)c2)[nH]c1=N yielded an inhibition [1] of 36%, an inhibition of growth at 50 µM (HT-29 [2]) of 30% and an inhibition [3] of 18%.
In the case of COc1ccccc1-c1cc(-c2ccsc2)[nH]c(=N)c1C#N, the inhibition of growth at 50 µM (HT-29 [2]) is reported as 78%, the IC50 (HT-29 [6]) is reported as 35 µM and the inhibition [3] is reported as 47%.
With COc1ccc(-c2cc(-c3ccsc3)[nH]c(=O)c2C#N)cc1 the inhibition [1] was 0%, the inhibition of growth at 50 µM (HT-29 [2]) was -20% and the inhibition [3] was 8%.
CCOc1ccccc1-c1cc(-c2ccsc2)[nH]c(=O)c1C#N gave an inhibition [1] of 20%, an inhibition of growth at 50 µM (HT-29 [2]) of 80% and an IC50 (HT-29 [6]) of 1.25 µM. The inhibition [3] was 5%.
In the case of N#Cc1c(-c2cccc(Cl)c2)cc(-c2ccc(Br)cc2)[nH]c1=O, the inhibition [1] is reported as 21%, the inhibition of growth at 50 µM (HT-29 [2]) is reported as 7% and the inhibition [3] is reported as 8%.
Compound N#Cc1c(-c2ccccc2O)cc(-c2ccccc2Br)[nH]c1=O has an inhibition [1] of 50%, an inhibition of growth at 50 µM (HT-29 [2]) of 22% and an inhibition [3] of 34%.
Work on N#Cc1c(-c2ccc(Cl)cc2)cc(-c2ccsc2)[nH]c1=O yielded an inhibition [1] of 14% and an inhibition [3] of 5%.
COc1ccc(OC)c(-c2cc(-c3ccc(Br)cc3)[nH]c(=O)c2C#N)c1 was tested, and the inhibition [1] was 17%, the inhibition of growth at 50 µM (HT-29 [2]) was 33% and the inhibition [3] was 8%.
In the case of N#Cc1c(-c2ccsc2)cc(-c2ccccc2)[nH]c1=N, the inhibition [1] is reported as 0%, the inhibition of growth at 50 µM (HT-29 [2]) is reported as 25% and the inhibition [3] is reported as 4%.
In the case of COc1ccc(OC)c(-c2cc(-c3ccc(Br)cc3)[nH]c(=N)c2C#N)c1, the inhibition [1] is reported as 20%, the inhibition of growth at 50 µM (HT-29 [2]) is reported as 95% and the IC50 (HT-29 [6]) is reported as 4 µM. For the same compound, the inhibition [3] was 20%.
In the case of N#Cc1c(-c2ccccc2O)cc(-c2ccsc2)[nH]c1=O, the inhibition [1] is reported as 37%, the inhibition of growth at 50 µM (HT-29 [2]) is reported as 79% and the IC50 (HT-29 [6]) is reported as 46 µM. It also gave an inhibition [3] of 21%.
With N#Cc1c(-c2ccccc2Cl)cc(-c2ccc(Br)cc2)[nH]c1=O the inhibition [1] was 36%, the inhibition of growth at 50 µM (HT-29 [2]) was 5% and the inhibition [3] was 18%.
N#Cc1c(-c2ccccc2O)cc(-c2ccc(Br)cc2)[nH]c1=N gave an inhibition [1] of 27%, an inhibition of growth at 50 µM (HT-29 [2]) of 23% and an inhibition [3] of 22%.
N#Cc1c(-c2ccccc2O)cc(-c2cccc(Br)c2)[nH]c1=O showed an inhibition [1] of 45%, an inhibition of growth at 50 µM (HT-29 [2]) of -5% and an inhibition [3] of 20%.
CCOc1ccc(-c2cc(-c3ccsc3)[nH]c(=O)c2C#N)cc1 showed an inhibition [1] of 0%, an inhibition of growth at 50 µM (HT-29 [2]) of -1% and an inhibition [3] of 7%.
For N#Cc1c(-c2cccc(Cl)c2)cc(-c2ccccc2)[nH]c1=N, the inhibition [1] was 20% and the inhibition [3] was 15%.
Compound N#Cc1c(-c2ccccc2O)cc(-c2ccccc2Br)[nH]c1=N has an inhibition [1] of 40%, an inhibition of growth at 50 µM (HT-29 [2]) of 28% and an inhibition [3] of 20%.
N#Cc1c(-c2ccccc2)cc(-c2cc(Br)ccc2O)[nH]c1=O showed a Kd [7] of 5.7 µM.
Work on N#Cc1c(-c2ccccc2O)cc(-c2ccsc2)[nH]c1=N yielded an inhibition [1] of 26%, an inhibition of growth at 50 µM (HT-29 [2]) of 44% and an inhibition [3] of 21%.
N#Cc1c(-c2ccc(Cl)cc2)cc(-c2ccsc2)[nH]c1=N gave an inhibition [1] of 45%, an inhibition of growth at 50 µM (HT-29 [2]) of 65% and an inhibition [3] of 28%.
